Consider 4 compounds from ChEMBL document CHEMBL1152480, “Synthesis of novel carbazole based macrocyclic amides as potential antimicrobial agents” (2009).

Converted amounts (≈) assume the structure as drawn.

For one experiment, the system named is Curvularia lunata. The experiment is described as follows: Antifungal activity against Curvularia lunata after 3 days by well diffusion assay. The class given is functional.
Conditions: not given
The method in brief: (§1)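 Fungi maintained on potato dextrose agar (potato 200 g/l, dextrose 20 g/l; pH 6.5) at room temperature (28 ± 2 °C). Well diffusion assay against DMSO control; MIC read as lowest concentration causing prominent inhibition of fungal growth after 3 days incubation at 37 °C.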
(In agar diffusion tests the substance spreads into inoculated agar from a disc or well.)
Take `CCn1c2ccc3cc2c2cc(ccc21)CSc1ccccc1NC(=O)COc1ccc2ccccc2c1-c1c(ccc2ccccc12)OCC(=O)Nc1ccccc1SC3`: the Activity result is “Dose-dependent effect”.
For `CCn1c2ccc3cc2c2cc(ccc21)CSc1ccccc1NC(=O)c1cccc(n1)C(=O)Nc1ccccc1SC3`, the Activity entry was “Dose-dependent effect”.

Staying with this experiment, now noted: 72 h.
In the case of `COC(=O)Nc1nc2ccccc2[nH]1` [CARBENDAZIM], it took 15 µg/mL (≈ 78.5 µM) to inhibit growth (MIC).
As for `CCn1c2ccc3cc2c2cc(ccc21)CSc1ccccc1NC(=O)COc1ccc2ccccc2c1-c1c(ccc2ccccc12)OCC(=O)Nc1ccccc1SC3`, the lowest concentration to inhibit growth (MIC) was 10 µg/mL (≈ 12 µM).
`CCn1c2ccc3cc2c2cc(ccc21)CSc1ccccc1NC(=O)c1cccc(n1)C(=O)Nc1ccccc1SC3`: the MIC (usually the smallest concentration in the dilution series that meets the test's criterion for growth inhibition) was determined as 15 µg/mL (≈ 25 µM).

The next experiment deals with Staphylococcus aureus. The experiment is described as follows: Antibacterial activity against Staphylococcus aureus after 24 hrs by well diffusion assay. The class given is functional.
Conditions: not given
The method in brief: (§2)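 Bacteria kept on nutrient agar (beef extract, yeast extract, peptone, NaCl; pH 7.2) at room temperature (28 ± 2 °C). Compounds tested by well diffusion against DMSO control, tetracycline reference. MIC taken as lowest concentration giving prominent inhibition of bacterial growth after 24 h at 37 °C.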
Regarding `CN(C)[C@@H]1C(O)=C(C(N)=O)C(=O)[C@@]2(O)C(O)=C3C(=O)c4c(O)cccc4[C@@](C)(O)[C@H]3C[C@@H]12` [TETRACYCLINE], 20 µg/mL (≈ 45 µM) was the least that counted as inhibitory (MIC).
In the case of `CCn1c2ccc3cc2c2cc(ccc21)CSc1ccccc1NC(=O)COc1ccc2ccccc2c1-c1c(ccc2ccccc12)OCC(=O)Nc1ccccc1SC3`, the Activity result is “Dose-dependent effect” and the MIC was found to be 10 µg/mL (≈ 12 µM).
Take `CCn1c2ccc3cc2c2cc(ccc21)CSc1ccccc1NC(=O)c1cccc(n1)C(=O)Nc1ccccc1SC3`: the Activity result is “Dose-dependent effect” and the minimal inhibitory concentration (MIC) was 10 µg/mL (≈ 16.6 µM).

For another experiment, the system named is Proteus vulgaris. The experiment is described as follows: Antibacterial activity against Proteus vulgaris after 24 hrs by well diffusion assay. The class given is functional.
Conditions: not given
In a few lines:
as §2
Compound `CN(C)[C@@H]1C(O)=C(C(N)=O)C(=O)[C@@]2(O)C(O)=C3C(=O)c4c(O)cccc4[C@@](C)(O)[C@H]3C[C@@H]12` [TETRACYCLINE] returned an MIC of 35 µg/mL (≈ 78.8 µM).
For `CCn1c2ccc3cc2c2cc(ccc21)CSc1ccccc1NC(=O)COc1ccc2ccccc2c1-c1c(ccc2ccccc12)OCC(=O)Nc1ccccc1SC3`, the Activity result is “Dose-dependent effect” and the MIC stood at 5 µg/mL (≈ 5.98 µM).
As to `CCn1c2ccc3cc2c2cc(ccc21)CSc1ccccc1NC(=O)c1cccc(n1)C(=O)Nc1ccccc1SC3`, the Activity entry was “Dose-dependent effect” and inhibition of growth (MIC) required 30 µg/mL (≈ 49.9 µM).

For the next experiment, the system named is Alternaria alternata. The experiment is described as follows: Antifungal activity against Alternaria alternata after 3 days by well diffusion assay. The class given is functional.
Conditions: not given
In a few lines: as §1
In the case of `CCn1c2ccc3cc2c2cc(ccc21)CSc1ccccc1NC(=O)COc1ccc2ccccc2c1-c1c(ccc2ccccc12)OCC(=O)Nc1ccccc1SC3`, the Activity result was “Dose-dependent effect”.
For `CCn1c2ccc3cc2c2cc(ccc21)CSc1ccccc1NC(=O)c1cccc(n1)C(=O)Nc1ccccc1SC3`, the Activity entry is “Dose-dependent effect”.

The same experiment, now with this note: 72 h.
In turn, `COC(=O)Nc1nc2ccccc2[nH]1` [CARBENDAZIM] registered a minimal inhibitory concentration (MIC) of 12 µg/mL (≈ 62.8 µM).
For `CCn1c2ccc3cc2c2cc(ccc21)CSc1ccccc1NC(=O)COc1ccc2ccccc2c1-c1c(ccc2ccccc12)OCC(=O)Nc1ccccc1SC3`, inhibition of growth (MIC) required 10 µg/mL (≈ 12 µM).
On to `CCn1c2ccc3cc2c2cc(ccc21)CSc1ccccc1NC(=O)c1cccc(n1)C(=O)Nc1ccccc1SC3`, for which the lowest concentration to inhibit growth (MIC) was 15 µg/mL (≈ 25 µM).

For another experiment, the system named is Proteus mirabilis. The experiment is described as follows: Antibacterial activity against Proteus mirabilis after 24 hrs by well diffusion assay.
Conditions: not given
The class given is functional. The method in brief:
as §2
The compound `CN(C)[C@@H]1C(O)=C(C(N)=O)C(=O)[C@@]2(O)C(O)=C3C(=O)c4c(O)cccc4[C@@](C)(O)[C@H]3C[C@@H]12` [TETRACYCLINE] showed an MIC of 20 µg/mL (≈ 45 µM).
Regarding `CCn1c2ccc3cc2c2cc(ccc21)CSc1ccccc1NC(=O)COc1ccc2ccccc2c1-c1c(ccc2ccccc12)OCC(=O)Nc1ccccc1SC3`, the Activity entry is “Dose-dependent effect” and the MIC was 5 µg/mL (≈ 5.98 µM).
Consider `CCn1c2ccc3cc2c2cc(ccc21)CSc1ccccc1NC(=O)c1cccc(n1)C(=O)Nc1ccccc1SC3`, for which the Activity entry was “Dose-dependent effect” and the MIC was 5 µg/mL (≈ 8.32 µM).

A further experiment concerns Macrophomina phaseolina. The experiment is described as follows: Antifungal activity against Macrophomina phaseolina after 3 days by well diffusion assay.
Conditions: not given
The class given is functional. In a few lines: as §1
As to `CCn1c2ccc3cc2c2cc(ccc21)CSc1ccccc1NC(=O)COc1ccc2ccccc2c1-c1c(ccc2ccccc12)OCC(=O)Nc1ccccc1SC3`, the Activity result is “Dose-dependent effect”.
Consider `CCn1c2ccc3cc2c2cc(ccc21)CSc1ccccc1NC(=O)c1cccc(n1)C(=O)Nc1ccccc1SC3`, for which the Activity entry was “Dose-dependent effect”.

Still in this experiment, the particulars now being: 72 h.
Take `COC(=O)Nc1nc2ccccc2[nH]1` [CARBENDAZIM]: the minimum inhibitory concentration (MIC) amounted to 18 µg/mL (≈ 94.1 µM).
For `CCn1c2ccc3cc2c2cc(ccc21)CSc1ccccc1NC(=O)COc1ccc2ccccc2c1-c1c(ccc2ccccc12)OCC(=O)Nc1ccccc1SC3`, 15 µg/mL (≈ 17.9 µM) was the least that counted as inhibitory (MIC).
As to `CCn1c2ccc3cc2c2cc(ccc21)CSc1ccccc1NC(=O)c1cccc(n1)C(=O)Nc1ccccc1SC3`, the MIC turned out to be 10 µg/mL (≈ 16.6 µM).

In the next experiment the test system is Rhizoctonia solani. The experiment is described as follows: Antifungal activity against Rhizoctonia solani after 3 days by well diffusion assay. The class given is functional.
Conditions: not given
In a few lines:
as §1
With `CCn1c2ccc3cc2c2cc(ccc21)CSc1ccccc1NC(=O)COc1ccc2ccccc2c1-c1c(ccc2ccccc12)OCC(=O)Nc1ccccc1SC3`, the Activity entry was “Dose-dependent effect”.
As to `CCn1c2ccc3cc2c2cc(ccc21)CSc1ccccc1NC(=O)c1cccc(n1)C(=O)Nc1ccccc1SC3`, the Activity result is “Dose-dependent effect”.

The experiment is the same for the next values; noted with them: 72 h.
Compound `COC(=O)Nc1nc2ccccc2[nH]1` [CARBENDAZIM] showed an MIC of 25 µg/mL (≈ 131 µM).
`CCn1c2ccc3cc2c2cc(ccc21)CSc1ccccc1NC(=O)COc1ccc2ccccc2c1-c1c(ccc2ccccc12)OCC(=O)Nc1ccccc1SC3` registered an MIC of 20 µg/mL (≈ 23.9 µM).
On to `CCn1c2ccc3cc2c2cc(ccc21)CSc1ccccc1NC(=O)c1cccc(n1)C(=O)Nc1ccccc1SC3`, for which inhibition of growth (MIC) required 20 µg/mL (≈ 33.3 µM).

Another experiment has as its system Salmonella enterica subsp. enterica. The experiment is described as follows: Antibacterial activity against Salmonella typhi after 24 hrs by well diffusion assay. The class given is functional, Salmonella enterica subsp. enterica serovar Typhi.
Conditions: not given
In a few lines:
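S. typhi kept on nutrient agar (beef extract, yeast extract, peptone, NaCl, agar; pH 7.2) at 28 ± 2 °C. Agar well diffusion with DMSO as control and tetracycline as reference. MIC taken as the lowest concentration giving prominent inhibition of bacterial growth after 24 h at 37 °C.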
As for `CN(C)[C@@H]1C(O)=C(C(N)=O)C(=O)[C@@]2(O)C(O)=C3C(=O)c4c(O)cccc4[C@@](C)(O)[C@H]3C[C@@H]12` [TETRACYCLINE], the MIC worked out at 15 µg/mL (≈ 33.8 µM).
Regarding `CCn1c2ccc3cc2c2cc(ccc21)CSc1ccccc1NC(=O)COc1ccc2ccccc2c1-c1c(ccc2ccccc12)OCC(=O)Nc1ccccc1SC3`, inhibition of growth (MIC) required 10 µg/mL (≈ 12 µM).
`CCn1c2ccc3cc2c2cc(ccc21)CSc1ccccc1NC(=O)c1cccc(n1)C(=O)Nc1ccccc1SC3` registered an MIC of 30 µg/mL (≈ 49.9 µM).

Still in this experiment, the particulars now being: Salmonella enterica subsp. enterica serovar Typhi.
For the compound `CCn1c2ccc3cc2c2cc(ccc21)CSc1ccccc1NC(=O)COc1ccc2ccccc2c1-c1c(ccc2ccccc12)OCC(=O)Nc1ccccc1SC3`, the Activity entry was “Dose-dependent effect”.
`CCn1c2ccc3cc2c2cc(ccc21)CSc1ccccc1NC(=O)c1cccc(n1)C(=O)Nc1ccccc1SC3`: the Activity entry was “Dose-dependent effect”.
